Compound activity from PubChem BioAssay.
KCNK3 block = human KCNK3 channel inhibition, primary screen; B-score at 10 µM; CHO-KCNK3 thallium flux, FluxOR fluorescence; active compounds read low; 0.84% of 340,000 active; O14649; AID 602410;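 active = B-score under library mean minus 4 SD, starting fluorescence ratio at most library mean plus 5 SD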;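 also: more negative B-score means stronger inhibition of thallium flux through KCNK3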
KCNQ1 act = potentiators or activators of human KCNQ1 potassium channel; P51787; CHO-K1 KCNQ1, thallium flux FluxOR fluorescence; active compounds read high; B-score at 10 µM; 0.35% of 310,000 active; AID 2648;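 active = fluorescence ratio B-score, a plate-corrected score, at least three library SD, with initial intensity B-score within 5 SD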
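assay system = CHO-K1 cells stably expressing KCNQ1 | medium = assay buffer, equal DMSO in all wells | timing = 37 °C overnight plating, 90-min dark dye load, 20-min compound pretreatment | measured by = kinetic FluxOR thallium fluorescence, 10-s 1-Hz baseline, 110-s post-stimulus read | measure = fluorescence change relative to baseline, converted to B score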
KCNQ1 inh = blocks the human KCNQ1 potassium channel. 1.3% of 310,000 active. B-score at 10 µM. CHO-K1 KCNQ1, FluxOR thallium flux fluorescence; active compounds read high;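 active = compounds whose thallium flux B-score, printed positive for inhibition, exceeds three library SD while starting fluorescence stays within three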;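 also: channel opened by potassium depolarization with thallium stimulus after 20 min compound exposure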
Kir21 block = Kir2.1 (mouse) channel inhibition; HEK293-Kir2.1, FluxOR thallium flux fluorescence; active compounds read low; B-score at 10 µM; 0.85% of 310,000 active; P35561;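 active = fluorescence ratio B-score at or below minus 3 SD of library scores, with starting-brightness B-score within 2 SD, cut at about -4.2 in these data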;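 also: channel flux triggered by added potassium and thallium sulfate stimulus; B-score of peak minus minimum fluorescence over baseline after thallium stimulus; more negative B-score means stronger Kir2.1 block with less thallium influx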
hERG rescue = hERG (human) protection from proarrhythmic block | AID 1511 | activation (rescue from dofetilide block), less the hit threshold, % at 10 µM | 0.51% of 310,000 active | CHO-hERG, FluxOR thallium flux, dofetilide IC70 present;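 active = activation above the mean of controls blocked by dofetilide plus 5 SD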;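 also: thallium influx through hERG after potassium depolarization seen as dye fluorescence rise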
Target sequence (Q12809 whole entry, looked up): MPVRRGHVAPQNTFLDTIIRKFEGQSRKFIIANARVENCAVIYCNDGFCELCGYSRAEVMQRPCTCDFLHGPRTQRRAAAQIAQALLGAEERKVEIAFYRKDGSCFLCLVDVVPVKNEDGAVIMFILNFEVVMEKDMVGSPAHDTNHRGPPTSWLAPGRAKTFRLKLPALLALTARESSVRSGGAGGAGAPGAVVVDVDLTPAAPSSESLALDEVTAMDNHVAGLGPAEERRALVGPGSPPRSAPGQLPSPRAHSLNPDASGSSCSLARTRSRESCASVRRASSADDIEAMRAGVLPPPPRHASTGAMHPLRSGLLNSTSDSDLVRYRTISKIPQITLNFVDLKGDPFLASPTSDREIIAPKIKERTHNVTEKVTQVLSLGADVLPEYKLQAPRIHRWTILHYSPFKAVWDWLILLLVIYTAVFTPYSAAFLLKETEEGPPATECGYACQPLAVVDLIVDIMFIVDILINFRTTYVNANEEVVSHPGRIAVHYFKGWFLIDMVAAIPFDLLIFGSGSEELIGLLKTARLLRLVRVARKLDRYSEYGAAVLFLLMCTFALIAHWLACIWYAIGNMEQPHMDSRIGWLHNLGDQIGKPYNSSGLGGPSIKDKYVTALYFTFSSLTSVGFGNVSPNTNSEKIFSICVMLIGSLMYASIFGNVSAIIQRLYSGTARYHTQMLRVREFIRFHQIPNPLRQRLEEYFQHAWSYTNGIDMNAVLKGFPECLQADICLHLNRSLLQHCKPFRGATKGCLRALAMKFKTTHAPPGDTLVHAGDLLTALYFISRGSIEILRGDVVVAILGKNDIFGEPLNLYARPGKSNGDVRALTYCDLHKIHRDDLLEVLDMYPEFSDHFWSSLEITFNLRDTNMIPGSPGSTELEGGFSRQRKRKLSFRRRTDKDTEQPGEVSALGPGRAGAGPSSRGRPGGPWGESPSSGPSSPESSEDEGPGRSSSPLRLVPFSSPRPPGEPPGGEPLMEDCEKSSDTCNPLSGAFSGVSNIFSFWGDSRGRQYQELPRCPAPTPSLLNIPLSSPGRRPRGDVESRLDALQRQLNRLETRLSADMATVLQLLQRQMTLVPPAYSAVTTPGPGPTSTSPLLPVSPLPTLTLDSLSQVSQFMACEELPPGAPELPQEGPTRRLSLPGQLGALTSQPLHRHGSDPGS
KCNK9 inh = blocks the human KCNK9 two-pore domain potassium channel. Q9NPC2. HEK293 KCNK9, FluxOR thallium flux fluorescence; active compounds read low. AID 488922. B-score at 10 µM. 1.2% of 310,000 active;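 active = ratio B-score over 3 SD below the library mean, with starting fluorescence within 5 SD of its mean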;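 also: negative B-score means less thallium flux so channel inhibition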
* marks the source's active call; other numbers are inactive results; ! = not active in a repeat. Rows were chosen to be rich in hits. Some 3.7% of all compounds tested hit in one or more screens of this group.

How did Cn1c(-c2ccccc2)cnc1NCc1ccc(F)cc1 do in these assays?
KCNK3 block: inactive; KCNQ1 act: inactive; KCNQ1 inh: inactive; Kir21 block: -4.9*; hERG rescue: -5; KCNK9 inh: inactive

What do the screens show for `C=CCc1ccc(OCc2ccc(C(=O)OC)o2)c(OC)c1`?
KCNK3 block: inactive; KCNQ1 act: inactive; KCNQ1 inh: inactive; Kir21 block: -1.4; hERG rescue: -12; KCNK9 inh: inactive

How did Nc1cccc(N2C(=O)c3cccc4c(N)ccc(c34)C2=O)c1 do in these assays?
KCNK3 block: inactive; KCNQ1 act: inactive; KCNQ1 inh: 11*; Kir21 block: -8; hERG rescue: -20; KCNK9 inh: inactive

How did Cc1ccc(-c2nc3c(c(=O)c4ccccc4n3C)c(=O)n2-c2ccc(F)cc2)cc1 do in these assays?
KCNK3 block: inactive; KCNQ1 act: inactive; KCNQ1 inh: inactive; Kir21 block: 0.01; hERG rescue: -8; KCNK9 inh: inactive

How did Cc1ccc(NC(=O)COc2ccccc2C(=O)NCc2ccccc2)cc1 do in these assays?
KCNK3 block: inactive

Results for O=C(NC1CC1)c1cccc(NC(=O)C2CCCC2)c1 ?
KCNK3 block: inactive

Results for CCOC(=O)C1CCCN1C(=O)C1(NC(C)=O)CCCC1 (stereo unspecified) ?
KCNK3 block: inactive

What do the screens show for `COc1ccc(C(=O)Nn2c(SCC(=O)NC3CCCCC3)nc3ccccc3c2=O)cc1`?
KCNK3 block: inactive; KCNQ1 act: inactive; KCNQ1 inh: inactive; Kir21 block: -2.3; hERG rescue: -6; KCNK9 inh: inactive

What do the screens show for `Cc1c(C(=O)N2CCN(c3ccccc3)CC2)sc2ncnc(N3CCN(c4ccccn4)CC3)c12`?
KCNK3 block: inactive; KCNQ1 act: inactive; KCNQ1 inh: inactive; Kir21 block: -0.25; hERG rescue: -5; KCNK9 inh: inactive

Results for CC(C)C[C@H](N)c1nnc(S(=O)(=O)Cc2cccc(F)c2)o1 ?
KCNK3 block: inactive; KCNQ1 act: inactive; KCNQ1 inh: inactive; Kir21 block: -7.9*; hERG rescue: -11; KCNK9 inh: inactive

How did C/C(=N/NC(=O)C(C)n1nc(C)c([N+](=O)[O-])c1C)c1ccc(OCC(N)=O)cc1 (stereo unspecified) do in these assays?
KCNK3 block: inactive; KCNQ1 act: inactive; KCNQ1 inh: inactive; Kir21 block: -0.31; hERG rescue: -3; KCNK9 inh: inactive

Results for Cc1cc(C)c(C)c(OCCOCCNCc2ccccc2)c1 ?
KCNK3 block: inactive; KCNQ1 act: inactive; KCNQ1 inh: inactive; Kir21 block: -9.1*; hERG rescue: -6; KCNK9 inh: inactive

What do the screens show for `CCOC(=O)C1(CC2CCCCO2)CCN(C(=O)Nc2ccc(C)c(C)c2)CC1` (stereo unspecified)?
KCNK3 block: inactive; KCNQ1 act: inactive; KCNQ1 inh: inactive; Kir21 block: -0.9; hERG rescue: -11; KCNK9 inh: inactive

Results for CCn1c2ccccc2c2cc(N=C3SC(CC(=O)Nc4ccccc4OC)C(=O)N3CCOC)ccc21 (stereo unspecified) ?
KCNK3 block: inactive; KCNQ1 act: inactive; KCNQ1 inh: inactive; Kir21 block: 1.9; hERG rescue: -4; KCNK9 inh: -7.1*

Results for COc1ccc2nc(SCC(=O)NCC(F)(F)F)[nH]c2c1 ?
KCNK3 block: inactive; KCNQ1 act: inactive; KCNQ1 inh: inactive; Kir21 block: -0.95; hERG rescue: 5.2*; KCNK9 inh: inactive

How did CC(C)(C)c1cc(CP(=O)(c2ccccc2)c2ccccc2)cc(C(C)(C)C)c1O do in these assays?
KCNK3 block: inactive; KCNQ1 act: inactive; KCNQ1 inh: 6*; Kir21 block: -2.7; hERG rescue: -7; KCNK9 inh: inactive

How did CCOC(=O)c1ccc(N=c2sc(C(=O)OC)cc(=O)n2-c2ccc(C(=O)OCC)cc2)cc1 do in these assays?
KCNK3 block: inactive; KCNQ1 act: inactive; KCNQ1 inh: 6*; Kir21 block: 0.04; hERG rescue: -10; KCNK9 inh: inactive

How did CS(=O)(=O)N1c2ccccc2[C@]2(Br)C[C@H]3C(=O)N[C@@H](Cc4ccccc4)C(=O)N3[C@H]12 do in these assays?
KCNK3 block: inactive; KCNQ1 act: inactive; KCNQ1 inh: inactive; Kir21 block: -0.45; hERG rescue: -8; KCNK9 inh: inactive

Results for Cc1ccc(SCc2nn(C)c(Cl)c2C=O)cc1 ?
KCNK3 block: inactive; KCNQ1 act: inactive; KCNQ1 inh: inactive; Kir21 block: 0; hERG rescue: -7; KCNK9 inh: inactive

How did O=C(NNC(=S)NC1CCCCC1)c1ccccc1Br do in these assays?
KCNK3 block: inactive; KCNQ1 act: inactive; KCNQ1 inh: inactive; Kir21 block: -0.05; hERG rescue: -6; KCNK9 inh: inactive

What do the screens show for `Cc1cc(N2CCN(C)CC2)nc2ccc(NC(=S)NCCN3CCc4ccccc4C3)cc12`?
KCNK3 block: inactive; KCNQ1 act: inactive; KCNQ1 inh: inactive; Kir21 block: -4.7*; hERG rescue: -12; KCNK9 inh: inactive

How did O=S(=O)(c1cccc(F)c1)N1CCN(c2ncnc3scc(-c4ccc(F)cc4)c23)CC1 do in these assays?
KCNK3 block: inactive; KCNQ1 act: inactive; KCNQ1 inh: inactive; Kir21 block: 1.6; hERG rescue: -15; KCNK9 inh: inactive

Results for COc1cc(C2NC(=O)CCC2[N+](=O)[O-])cc(OC)c1OC (stereo unspecified) ?
KCNK3 block: inactive; KCNQ1 act: inactive; KCNQ1 inh: inactive; Kir21 block: -0.15; hERG rescue: -2; KCNK9 inh: inactive

How did CC(CCc1ccccc1)NC(=O)C1CCCN(C(=O)c2cc3sccc3n2C)C1 (stereo unspecified) do in these assays?
KCNK3 block: inactive; KCNQ1 act: inactive; KCNQ1 inh: inactive; Kir21 block: 0.35; hERG rescue: 0; KCNK9 inh: inactive

How did CCCCn1c(=N)n(CC(O)COc2cccc(C)c2)c2ccccc21 (stereo unspecified) do in these assays?
KCNK3 block: inactive; KCNQ1 act: inactive; KCNQ1 inh: 7*; Kir21 block: -5.2*; hERG rescue: -24; KCNK9 inh: inactive

Results for Cc1ccc(S(=O)(=O)Oc2ccccc2/C=C2\SC(=O)NC2=O)cc1 ?
KCNK3 block: inactive; KCNQ1 act: inactive; KCNQ1 inh: 8*; Kir21 block: 1.5; hERG rescue: -16; KCNK9 inh: inactive

How did Cn1c(O)c(N=Nc2nc(-c3ccccc3)cs2)c2ccccc21 do in these assays?
KCNK3 block: inactive; KCNQ1 act: 60*; KCNQ1 inh: inactive; Kir21 block: 1.4; hERG rescue: 35*; KCNK9 inh: inactive

What do the screens show for `O=C(Oc1ccc(C(=S)N2CCCCC2)cc1)c1ccccc1`?
KCNK3 block: inactive; KCNQ1 act: inactive; KCNQ1 inh: inactive; Kir21 block: -4.6*; hERG rescue: -5; KCNK9 inh: inactive

Results for Cc1cccc(/C=C2/S/C(=N/N=C3\CC4CCC3(C)C4(C)C)NC2=O)c1 (stereo unspecified) ?
KCNK3 block: inactive; KCNQ1 act: 18*; KCNQ1 inh: inactive; Kir21 block: 0.73; hERG rescue: 14*; KCNK9 inh: inactive

What do the screens show for `O=C(Cc1ccc(Cl)c(Cl)c1)Nc1ccccc1N1CCCC1`?
KCNK3 block: inactive; KCNQ1 act: inactive; KCNQ1 inh: inactive; Kir21 block: -0.2; hERG rescue: -1; KCNK9 inh: inactive

How did O=C(Nc1ncc([N+](=O)[O-])s1)c1cccs1 do in these assays?
KCNK3 block: inactive; KCNQ1 act: inactive; KCNQ1 inh: 6*!; Kir21 block: 1.8; hERG rescue: -5; KCNK9 inh: inactive
